This is a sample that favours compounds with a hit; in the whole collection about 2.9% have one here.
TRPC4 act = activators of mouse TRPC4 channel, primary screen, Fluo4 calcium, HEK293 TRPC4beta/mu-opioid cells; Short transient receptor potential channel 4 (Mus musculus), Q9QUQ5; 310,000 compounds, 0.49% hits; AID 2237, 2010; B-score at 10 µM; Fluo4 calcium fluorescence; hits give high values;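 active = B-score above 5 SD of library B-scores, and initial fluorescence ratio not above library mean plus 5 SD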;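 note: positive B-score marks a calcium rise read as TRPC4 activation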
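Incubation: 45 min room-temperature Fluo4 loading, 110 s read / System: HEK293 cells stably co-expressing mouse TRPC4beta and mu-opioid receptor / Signal: Fluo4 fluorescence, kinetic / Control set: buffer (low) and maximal DAMGO (high) / Measure: integrated baseline-normalised fluorescence ratio, converted to per-well B score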
TRPC6 inh = mouse TRPC6 channel inhibitors, primary screen, cell-based, HEK293, membrane potential dye. B-score at 10 µM. ACh-evoked depolarization; hits give low values. AID 2553, 2010. 310,000 compounds, 1.1% hits. Short transient receptor potential channel 6 (Mus musculus), Q61143;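 active = B-score under library mean minus 3 SD, initial fluorescence not abnormally high, positive integrated signal ratio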;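 note: B-score derived from integrated fluorescence ratio over the kinetic read; more negative B-score means stronger inhibition of depolarization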
TRPC4 PAM = positive allosteric modulators of TRPC4, primary screen, cell-based, mouse TRPC4beta, HEK293 mu-opioid, Fluo-4 calcium; 310,000 compounds, 0.42% hits; B-score at 10 µM; DAMGO EC20, Fluo-4 Ca2+ flux; hits give high values;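 active = B-score of calcium response area above 5 SD of library B-scores, with initial fluorescence ratio within 5 SD of library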;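 note: B-score of integrated fluorescence ratio over time as area under calcium response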
TRPC6 activator = mouse TRPC6 channel activators, primary screen, cell-based, HEK293, membrane potential dye; HEK293-TRPC6 membrane potential dye fluorescence; hits give high values; Short transient receptor potential channel 6 (Mus musculus), Q61143; B-score at 10 µM; 310,000 compounds, 0.13% hits;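 active = B-score of the integrated fluorescence ratio above library mean plus 3 SD, and starting fluorescence ratio within library mean plus 5 SD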;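 note: higher score means more depolarization so channel activation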
Kir21 inh = inhibitors of mouse Kir2.1 inward-rectifier potassium channel; HEK293-Kir2.1, FluxOR thallium flux fluorescence; hits give low values; B-score at 10 µM; 310,000 compounds, 0.85% hits; AID 1672, 2009;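 active = fluorescence ratio B-score at or below minus 3 SD of library scores, with starting-brightness B-score within 2 SD, cut at about -4.2 in these data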;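 note: channel flux triggered by added potassium and thallium sulfate stimulus; B-score of peak minus minimum fluorescence over baseline after thallium stimulus; more negative B-score means stronger Kir2.1 block with less thallium influx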
Target sequence (P35561 whole entry, looked up): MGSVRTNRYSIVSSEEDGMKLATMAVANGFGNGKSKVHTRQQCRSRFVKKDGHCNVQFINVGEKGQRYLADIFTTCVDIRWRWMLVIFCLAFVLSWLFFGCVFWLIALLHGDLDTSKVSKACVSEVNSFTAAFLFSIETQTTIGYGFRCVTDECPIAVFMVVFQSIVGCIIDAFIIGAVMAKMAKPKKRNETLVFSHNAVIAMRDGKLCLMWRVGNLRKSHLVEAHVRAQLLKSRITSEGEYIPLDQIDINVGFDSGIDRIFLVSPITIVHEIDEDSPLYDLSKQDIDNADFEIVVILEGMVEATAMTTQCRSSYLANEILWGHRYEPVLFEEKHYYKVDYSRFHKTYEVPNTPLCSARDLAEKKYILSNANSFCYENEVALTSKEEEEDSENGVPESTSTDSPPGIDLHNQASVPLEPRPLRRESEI
TRPC4 block = inhibitors of mouse TRPC4 channel, primary screen, Fluo4 calcium, HEK293 TRPC4beta/mu-opioid cells; AID 2247, 2010; Short transient receptor potential channel 4 (Mus musculus), Q9QUQ5; B-score at 10 µM; 300,000 compounds, 0.39% hits; DAMGO-evoked Fluo4 calcium flux; hits give low values;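 active = B-score over 3 SD under the library average, no early fluorescence shift, positive overall ratio signal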
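test system = HEK293 cells with stable TRPC4beta plus mu-opioid receptor expression | detection = Fluo4 Ca2+ flux fluorescence | read-out = integrated fluorescence ratio relative to baseline, converted to per-well B score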
HEK293 MPD ctr = parental HEK293 membrane potential modulation, confirmation, counter-screen for TRPC6 modulator project, cell-based | shares compounds with TRPC6 inh | membrane potential dye fluorescence | membrane potential signal change, % at 10 µM | 2,400 compounds, 51% hits;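 active = membrane potential signal moves up or down beyond 5 SD from buffer-only wells, on both duplicate plates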
HEK293 MPD ctr 2 = second counter-screen for TRPC6 modulators: effect in parental HEK293 cells. shares compounds with TRPC6 inh. membrane potential dye fluorescence; after compound, maximal acetylcholine stimulation. inhibition, % at 10 µM. 2,400 compounds, 14% hits. AID 488926;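 active = membrane potential signal drops by more than 5 SD from the mean control signal, in both duplicate plates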;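 note: plate controls were acetylcholine ECmax control wells for no effect and buffer only wells for full effect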
TRPC4/MOR mod = TRPC4 modulation by TRPC6 hit compounds, confirmation, selectivity assay for TRPC6 modulator project, cell-based, HEK293 TRPC4/mu-opioid, membrane potential dye, mouse | shares compounds with TRPC6 inh | membrane potential fluorescence | percent change from control (negative = decrease, positive = increase), % at 10 µM | 2,400 compounds, 69% hits;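 active = membrane potential signal moved up or down beyond 5 SD of buffer control wells, in both duplicate plates, actives on both sides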;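 note: plate controls were assay buffer wells for no effect and DAMGO maximal-effect wells for full effect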
TRPC4/MOR inh 2 = mouse TRPC4 off-target activity of TRPC6 modulators, second screen. inhibition, % at 10 µM. HEK293 TRPC4/mu-opioid, membrane potential dye fluorescence; stimulated with maximal-effect DAMGO. shares compounds with TRPC6 inh. 2,400 compounds, 55% hits;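 active = drop in membrane potential signal beyond 5 SD of the control wells in both duplicate plates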;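 note: TRPC4 counter screen for TRPC6 hits run under conditions tuned for TRPC6 not TRPC4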
TRPC6 inh conf = mouse TRPC6 channel inhibitors, confirmation, HEK293 cells, membrane potential dye, duplicate. ACh-evoked depolarization. inhibition, % at 10 µM. 3,300 compounds, 43% hits. shares compounds with TRPC6 inh. AID 488960, 2010;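 active = fluorescence ratio falls more than 5 SD below the full-stimulation control mean, in both duplicate runs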;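 note: integrated fluorescence ratio of peak minus minimum over baseline after agonist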
TRPC6 act conf = mouse TRPC6 channel activators, confirmation, HEK293 cells, membrane potential dye, duplicate. shares compounds with TRPC6 inh. HEK293-TRPC6 membrane potential dye fluorescence, FDSS. activation, % at 10 µM. 2,800 compounds, 11% hits. AID 488961, 2010;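 active = ratio signal rise beyond 5 SD above unstimulated control wells' mean, seen in both duplicate runs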;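 note: plate controls were buffer EC0 wells for no effect and acetylcholine ECmax response for full effect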
* = called active by the depositor; i = inactive; . = no result given.

SMILES	TRPC4 act	TRPC6 inh	TRPC4 PAM	TRPC6 activator	Kir21 inh	TRPC4 block	HEK293 MPD ctr	HEK293 MPD ctr 2	TRPC4/MOR mod	TRPC4/MOR inh 2	TRPC6 inh conf	TRPC6 act conf
CCOC(=O)c1cc2[nH]c3ccccc3c2[n+](-c2ccc([N+](=O)[O-])cc2)c1C	i	-7.6*	i	i	0.36	i	-275.0%*	i	-49.5%*	56.0%*	60.0%*	i
COc1ccc(N=Nc2ccc(O)c3ncccc23)cc1	i	i	i	i	-1.33	i	.	.	.	.	.	.
CC1CCCC(C)N1C(=O)COC(=O)Cc1ccc(Cl)cc1 (stereo unspecified)	i	i	i	i	1.53	i	.	.	.	.	.	.
O=[N+]([O-])c1ccc(NC2CCN(Cc3ccccc3)CC2)c([N+](=O)[O-])c1	i	-6.71*	i	i	-0.19	i	-90.0%*	i	-17.0%*	52.5%*	i	i
c1cc2c3c(cccc3c1)C(N1CCCCCC1)=N2	i	-11.6*	i	i	-0.06	i	-207.5%*	i	-46.5%*	68.5%*	i	i
NCCSc1c(-c2ccccc2)[nH]c2ccccc12	i	-5.28*	i	i	-1.53	i	i	i	i	57.0%*	52.5%*	i
COc1cc(-c2nnc(SCC(=O)N(C)C3CCS(=O)(=O)C3)o2)cc(OC)c1OC (stereo unspecified)	i	i	i	i	0.24	i	.	.	.	.	.	.
O=C(CSc1ccc(-c2ccccn2)nn1)Nc1cccc(F)c1	i	i	i	i	-0.56	i	.	.	.	.	.	.
CN1CCN(C2CCN(S(=O)(=O)c3ccc(C(C)(C)C)cc3)CC2)CC1	i	i	i	13.4*	-0.78	i	193.0%*	i	32.5%*	i	i	104.0%*
